Tests used:
[1] = target: SOS-catalyzed nucleotide exchange on RAS (SOScat, K-RAS G12D) (Homo sapiens, UniProt Q07889); test: SOS-catalyzed nucleotide exchange assay using BODIPY-GDP-loaded RAS; format: biochemical; details: average of the two values of Table 1; 100 μM compound; normalized to API
How it was run: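 SOScat (residues 564–1049) with BODIPY-GDP-loaded RAS in 25 mM Tris pH 7.5, 50 mM NaCl, 1 mM MgCl2. Compound added at 10 s and unlabeled GTP at 120 s; fluorescence loss followed for 30 min. Rates come from single-exponential decay fits, normalized between SOS-catalyzed exchange without compound (0) and the maximal rate from the control compound on each plate (100).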

[2] = tested on: phospho ERK1/2 T202/Y204 levels in HeLa cells; test: phospho ERK1/2 T202/Y204 levels in HeLa cells; format: cell-based; details: 30 minutes; for phospho ERK levels at higher concentrations: higher concentrations (up to 200 μM); for phospho ERK levels at lower concentrations: lower concentrations of compound
[3] = tested on: RAS-GTP levels in HeLa cells; test: RAS-GTP levels in HeLa cells; format: cell-based; details: 30 minutes, up to 200 μM compound

Structure (SMILES) | Average Relative Rate of Nucleotide Exchange at 100 μM [1] [%] | phospho ERK levels at higher concentrations [2] | phospho ERK levels at lower concentrations [2] | RAS-GTP levels relative to DMSO control [3]
c1ccc(C(CCNC2CCNCC2)c2ccccc2)cc1 [Compound 4a, N-(3,3-diphenylpropyl)piperidin-4-amine] | 69.1 | inhibition of phospho ERK levels was observed | induction of phospho ERK levels | increase in RAS-GTP levels was observed
N[C@@H](Cc1c[nH]c2ccccc12)C(=O)NC1CCN(Cc2c[nH]c3ccc(Cl)cc23)CC1 [API, (S)-2-amino-N-(1-((5-chloro-1H-indol-3-yl)methyl)piperidin-4-yl)-3-(1H-indol-3-yl)propanamide, reference compound] | 100 | inhibition of phospho ERK levels was observed | induction of phospho ERK levels | increase in RAS-GTP levels was observed
CCCN1CCC(NCCC(c2ccccc2)c2ccccc2)CC1 [Compound 4, N-(3,3-diphenylpropyl)-1-propylpiperidin-4-amine] | 50.9 | – | – | did not cause an increase in RAS-GTP levels
